In the library only some 2.9% were active in any assay of this set; here they are far more common.
UBC9 SUMO inh: inhibitors of in vitro SUMOylation cascade, primary screen, biochemical, HTRF, uHTS. SUMO-conjugating enzyme UBC9 (Homo sapiens), P63279. inhibition, % at 35 µM. 0.36% of 290,000 active. AID 2006, 2009. HTRF SUMOylation assay, SAE1/SAE2 + UBC9; in the data active means inhibition above about 50%, passing the limit was not always enough
Target sequence (P63279 whole entry, looked up): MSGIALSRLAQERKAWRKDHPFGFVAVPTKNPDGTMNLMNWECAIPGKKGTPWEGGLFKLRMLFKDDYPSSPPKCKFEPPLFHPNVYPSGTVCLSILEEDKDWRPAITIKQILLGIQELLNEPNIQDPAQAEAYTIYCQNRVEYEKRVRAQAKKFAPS
VIM-2 inhibitor: VIM-2 metallo-beta-lactamase inhibitors, primary screen, biochemical, epi-absorbance readout, Pseudomonas aeruginosa enzyme. AID 1527, 2009. 0.89% of 290,000 active. inhibition, % at 5.6 µM. purified VIM-2, nitrocefin hydrolysis, epi-absorbance fluorescence;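 active means inhibition above the mean of all tested compounds plus 3 SD, cutoff set per screening run, cut at about 7.5% in these data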;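 further: red hydrolysis product quenches plate fluorescence so inhibitors raise well fluorescence; 0% = enzyme with DMSO and 100% = DMSO without enzyme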
DNA FID counter: compounds displacing fluorescent DNA intercalator, primary screen, artefact control for HCV NS3 helicase inhibitor project, biochemical, FID fluorescence; 0.17% of 290,000 active; AID 1845, 2009; DNA fluorescent intercalator displacement; inhibition, % at 7.9 µM; in the data active means inhibition above about 37%;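 further: 0% = vehicle and 100% = reference compound; higher means more ethidium bromide displaced from hairpin DNA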
IMP-1 inh: IMP-1 metallo-beta-lactamase inhibitors, primary screen, biochemical, epi-absorbance readout, Pseudomonas aeruginosa enzyme. purified IMP-1, nitrocefin hydrolysis, epi-absorbance fluorescence. inhibition, % at 5.6 µM. 0.45% of 290,000 active;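 active means inhibition above the mean plus 3 SD of all compounds in the same screening run, cut at about 4.5% in these data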;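 further: 0% = IMP-1 with DMSO and 100% = DMSO wells lacking enzyme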
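assay system = purified recombinant IMP-1 metallo-beta-lactamase enzyme | schedule = 15 min preincubation plus 25 min reaction at 25 °C | signal = Epi-absorbance fluorescence, 480 nm excitation, 530 nm emission | read-out basis = percent inhibition from optical density relative to buffer-blank wells | controls = IMP-1 with DMSO as 0%, enzyme-free DMSO as 100%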
SUMO Mot1 rescue: yeast Mot1-301 growth rescue at high temperature, primary screen, SUMOylation pathway inhibitor project, S. cerevisiae, ATP luminescence, 38.5C; S. cerevisiae Mot1-301 growth rescue; percent above DMSO median, 100 means doubled; growth rescue, % at 18.8 µM; 1% of 320,000 active;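 active means every valid replicate shows activation above 250% relative to neutral control wells; inactive means the rest, any valid replicate at or below 250%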;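 further: OY570 slx delta 5 strain wells were the positive control but not used for scaling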
NALP1 yeast inh: NALP1 inflammasome inhibitors in reconstituted yeast, colorimetric, S. cerevisiae, triplicate retest | S. cerevisiae NALP1/ASC/caspase-1 growth, X-gal OD620, 72 h | inhibition, % at 10 µM | 0.61% of 280,000 active | AID 2071, 2009; in the data active means inhibition mostly above about 24%, no sharp cut-off; inactive means mostly below about 32%
* = called active by the depositor.

Results for O=C(CSc1nc(O)c(Cc2ccccc2)c(=O)n1-c1ccccc1)N1CCOCC1 ?
UBC9 SUMO inh: 2; VIM-2 inhibitor: -3; DNA FID counter: -6; IMP-1 inh: 1; SUMO Mot1 rescue: -1; NALP1 yeast inh: 40*

Results for O=C(CCCN1C(=O)/C(=C/c2cccc(Br)c2)SC1=S)NCCCN1CCOCC1 ?
UBC9 SUMO inh: 15; VIM-2 inhibitor: 2; DNA FID counter: 20; IMP-1 inh: -2; SUMO Mot1 rescue: -17; NALP1 yeast inh: -6

What do the screens show for `CCOC(=O)CNC(c1ccccc1)c1cc(Br)ccc1NC(=O)CCN1CCOCC1` (centres undefined)?
UBC9 SUMO inh: 17; VIM-2 inhibitor: -1; DNA FID counter: -2; IMP-1 inh: -3; SUMO Mot1 rescue: 208; NALP1 yeast inh: 98*

Results for COC(=O)/C(=N/Nc1ccccc1OC)N1CCCc2ccccc21 ?
UBC9 SUMO inh: -9; VIM-2 inhibitor: -3; DNA FID counter: -6; IMP-1 inh: -4; SUMO Mot1 rescue: -1; NALP1 yeast inh: -1

How did CCOC(=O)C1CCCN(c2nc(C)nc3c2oc2ccccc23)C1 (centres undefined) do in these assays?
UBC9 SUMO inh: 7; VIM-2 inhibitor: 10*; DNA FID counter: -22; IMP-1 inh: -2; SUMO Mot1 rescue: 310; NALP1 yeast inh: 10

Results for O=C(O)CCN1C(=O)C2CCCCC2C1=O (centres undefined) ?
UBC9 SUMO inh: 3; VIM-2 inhibitor: -3; DNA FID counter: -2; IMP-1 inh: -3; SUMO Mot1 rescue: 4; NALP1 yeast inh: -1

How did COc1ccc(OCC(=O)NC(=S)Nc2ccc(S(=O)(=O)Nc3cc(C)on3)cc2)cc1 do in these assays?
UBC9 SUMO inh: 1; VIM-2 inhibitor: -5; DNA FID counter: -56; IMP-1 inh: -6; SUMO Mot1 rescue: 184; NALP1 yeast inh: 15

How did C=CCN1C(=O)/C(=C\c2ccc(OC(=O)c3ccco3)c(OC)c2)SC1=S do in these assays?
UBC9 SUMO inh: 0; VIM-2 inhibitor: -2; DNA FID counter: -5; IMP-1 inh: -2; SUMO Mot1 rescue: 3; NALP1 yeast inh: 30*

What do the screens show for `Cc1cc(Oc2ccc(Cl)cc2)nc(-c2ccccc2O)n1`?
UBC9 SUMO inh: 13; VIM-2 inhibitor: 2; DNA FID counter: 2; IMP-1 inh: 2; SUMO Mot1 rescue: 3; NALP1 yeast inh: 32*

How did COc1cc(/C=N/NC(=O)CCC(=O)Nc2ccc(F)cc2)ccc1O do in these assays?
UBC9 SUMO inh: 0; VIM-2 inhibitor: -1; DNA FID counter: -8; IMP-1 inh: -2; SUMO Mot1 rescue: -4; NALP1 yeast inh: -11

Results for CCn1c(COc2ccc(Cl)cc2)nnc1SCC(=O)Nc1ccc2c(c1)OCCO2 ?
UBC9 SUMO inh: -4; VIM-2 inhibitor: -5; DNA FID counter: -12; IMP-1 inh: -2; SUMO Mot1 rescue: -22; NALP1 yeast inh: 38*

What do the screens show for `COc1ccc2c(n1)Sc1nc3ccccc3nc1N2`?
UBC9 SUMO inh: 75*; VIM-2 inhibitor: 1; DNA FID counter: 15; IMP-1 inh: 3; SUMO Mot1 rescue: -8; NALP1 yeast inh: 2

Results for COc1ccc(CCC(C)N2CCOCC2)cc1 (centres undefined) ?
UBC9 SUMO inh: 7; VIM-2 inhibitor: -2; DNA FID counter: 0; IMP-1 inh: -1; SUMO Mot1 rescue: 1; NALP1 yeast inh: -38

Results for Cc1cccc(N2C(=O)CC(Sc3ccccc3C(=O)O)C2=O)c1 (centres undefined) ?
UBC9 SUMO inh: -13; VIM-2 inhibitor: -2; DNA FID counter: 5; IMP-1 inh: -2; SUMO Mot1 rescue: 107; NALP1 yeast inh: 78*

Results for CN1CCN(C(=S)Nc2cc(S(=O)(=O)N3CCOCC3)ccc2Cl)CC1 ?
UBC9 SUMO inh: 27; VIM-2 inhibitor: -3; DNA FID counter: 3; IMP-1 inh: -2; SUMO Mot1 rescue: 257; NALP1 yeast inh: 15

What do the screens show for `O=C(Nc1ccc(-c2nc3ccc(NC(=O)c4cccs4)cc3[nH]2)cc1)c1cccs1`?
UBC9 SUMO inh: 56*; VIM-2 inhibitor: -5; DNA FID counter: 8; IMP-1 inh: 12*; SUMO Mot1 rescue: 4; NALP1 yeast inh: 38

Assay outcomes deposited in PubChem by several laboratories.
